Measured values as given in paper PMC5741288 (Pain Reports, 2016).

Assay: Treatment-emergent adverse events, tolerability
Format: in vivo, healthy men
Procedure, shortened: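 Healthy men received single oral tablet doses (part 1: 1–225 mg; part 2: 10, 50 mg) or placebo under double-blind randomisation. Treatment-emergent adverse events were recorded along with clinical laboratory tests, ECG, oral temperature, vital signs and physical examinations, through follow-up.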

CC(C)(O)c1ccccc1-c1ccc2[nH]c(/C=C/c3ccc(C(F)(F)F)cc3)nc2c1 [JNJ-39439335, trans-2-(2-{2-[2-(4-Trifluoromethyl-phenyl)-vinyl]-1H-benzimidazol-5-yl}-phenyl)-propan-2-ol]
Doses at which thermohypoesthesia occurred (in vivo): ≥ 10 mg
Participants with minor or first-degree burns on the hand or the mouth (of 79 participants receiving JNJ-39439335): 7 participants
TEAE Agusia (part 1, 1 mg (N = 6)): 0 n (%)
TEAE Back pain (part 1, 1 mg (N = 6)): 0 n (%)
TEAE Burning sensation (part 1, 1 mg (N = 6)): 0 n (%)
TEAE Chills (part 1, 1 mg (N = 6)): 0 n (%)
TEAE Dizziness (part 1, 1 mg (N = 6)): 0 n (%)
TEAE Dizziness postural (part 1, 1 mg (N = 6)): 1 (17) n (%)
TEAE Dysgeusia (part 1, 1 mg (N = 6)): 0 n (%)
TEAE Fatigue (part 1, 1 mg (N = 6)): 1 (17) n (%)
TEAE Feeling cold (part 1, 1 mg (N = 6)): 0 n (%)
TEAE Feeling hot (part 1, 1 mg (N = 6)): 0 n (%)
TEAE Headache (part 1, 1 mg (N = 6)): 0 n (%)
TEAE Hematoma (part 1, 1 mg (N = 6)): 0 n (%)
TEAE Hyperhidrosis (part 1, 1 mg (N = 6)): 0 n (%)
TEAE Hypoesthesia (part 1, 1 mg (N = 6)): 0 n (%)
TEAE Hypogeusia (part 1, 1 mg (N = 6)): 0 n (%)
TEAE Nausea (part 1, 1 mg (N = 6)): 0 n (%)
TEAE Paresthesia (part 1, 1 mg (N = 6)): 0 n (%)
TEAE Pruritus (part 1, 1 mg (N = 6)): 0 n (%)
TEAE Pyrexia (part 1, 1 mg (N = 6)): 0 n (%)
TEAE Rhinitis (part 1, 1 mg (N = 6)): 0 n (%)
TEAE Thermal burn (part 1, 1 mg (N = 6)): 0 n (%)
TEAE Thermohypoesthesia (part 1, 1 mg (N = 6)): 0 n (%)
Total no. participants with AEs (part 1, 1 mg (N = 6)): 2 (33) n (%)
TEAE Agusia (part 1, 2 mg (N = 6)): 0 n (%)
TEAE Back pain (part 1, 2 mg (N = 6)): 0 n (%)
TEAE Burning sensation (part 1, 2 mg (N = 6)): 0 n (%)
TEAE Chills (part 1, 2 mg (N = 6)): 0 n (%)
TEAE Dizziness (part 1, 2 mg (N = 6)): 0 n (%)
TEAE Dizziness postural (part 1, 2 mg (N = 6)): 0 n (%)
TEAE Dysgeusia (part 1, 2 mg (N = 6)): 0 n (%)
TEAE Fatigue (part 1, 2 mg (N = 6)): 0 n (%)
TEAE Feeling cold (part 1, 2 mg (N = 6)): 0 n (%)
TEAE Feeling hot (part 1, 2 mg (N = 6)): 0 n (%)
TEAE Headache (part 1, 2 mg (N = 6)): 1 (17) n (%)
TEAE Hematoma (part 1, 2 mg (N = 6)): 1 (17) n (%)
TEAE Hyperhidrosis (part 1, 2 mg (N = 6)): 0 n (%)
TEAE Hypoesthesia (part 1, 2 mg (N = 6)): 1 (17) n (%)
TEAE Hypogeusia (part 1, 2 mg (N = 6)): 0 n (%)
TEAE Nausea (part 1, 2 mg (N = 6)): 0 n (%)
TEAE Paresthesia (part 1, 2 mg (N = 6)): 0 n (%)
TEAE Pruritus (part 1, 2 mg (N = 6)): 0 n (%)
TEAE Pyrexia (part 1, 2 mg (N = 6)): 0 n (%)
TEAE Rhinitis (part 1, 2 mg (N = 6)): 0 n (%)
TEAE Thermal burn (part 1, 2 mg (N = 6)): 0 n (%)
TEAE Thermohypoesthesia (part 1, 2 mg (N = 6)): 0 n (%)
Total no. participants with AEs (part 1, 2 mg (N = 6)): 3 (50) n (%)
TEAE Agusia (part 1, 5 mg (N = 6)): 0 n (%)
TEAE Back pain (part 1, 5 mg (N = 6)): 0 n (%)
TEAE Burning sensation (part 1, 5 mg (N = 6)): 0 n (%)
TEAE Chills (part 1, 5 mg (N = 6)): 0 n (%)
TEAE Dizziness (part 1, 5 mg (N = 6)): 0 n (%)
TEAE Dizziness postural (part 1, 5 mg (N = 6)): 0 n (%)
TEAE Dysgeusia (part 1, 5 mg (N = 6)): 0 n (%)
TEAE Fatigue (part 1, 5 mg (N = 6)): 0 n (%)
TEAE Feeling cold (part 1, 5 mg (N = 6)): 1 (17) n (%)
TEAE Feeling hot (part 1, 5 mg (N = 6)): 1 (17) n (%)
TEAE Headache (part 1, 5 mg (N = 6)): 0 n (%)
TEAE Hematoma (part 1, 5 mg (N = 6)): 0 n (%)
TEAE Hyperhidrosis (part 1, 5 mg (N = 6)): 0 n (%)
TEAE Hypoesthesia (part 1, 5 mg (N = 6)): 0 n (%)
TEAE Hypogeusia (part 1, 5 mg (N = 6)): 0 n (%)
TEAE Nausea (part 1, 5 mg (N = 6)): 0 n (%)
TEAE Paresthesia (part 1, 5 mg (N = 6)): 0 n (%)
TEAE Pruritus (part 1, 5 mg (N = 6)): 0 n (%)
TEAE Pyrexia (part 1, 5 mg (N = 6)): 4 (67) n (%)
TEAE Rhinitis (part 1, 5 mg (N = 6)): 0 n (%)
TEAE Thermal burn (part 1, 5 mg (N = 6)): 0 n (%)
TEAE Thermohypoesthesia (part 1, 5 mg (N = 6)): 0 n (%)
Total no. participants with AEs (part 1, 5 mg (N = 6)): 4 (67) n (%)
TEAE Agusia (part 1, 10 mg (N = 6)): 0 n (%)
TEAE Back pain (part 1, 10 mg (N = 6)): 0 n (%)
TEAE Burning sensation (part 1, 10 mg (N = 6)): 0 n (%)
TEAE Chills (part 1, 10 mg (N = 6)): 0 n (%)
TEAE Dizziness (part 1, 10 mg (N = 6)): 1 (17) n (%)
TEAE Dizziness postural (part 1, 10 mg (N = 6)): 2 (33) n (%)
TEAE Dysgeusia (part 1, 10 mg (N = 6)): 0 n (%)
TEAE Fatigue (part 1, 10 mg (N = 6)): 0 n (%)
TEAE Feeling cold (part 1, 10 mg (N = 6)): 0 n (%)
TEAE Feeling hot (part 1, 10 mg (N = 6)): 0 n (%)
TEAE Headache (part 1, 10 mg (N = 6)): 1 (17) n (%)
TEAE Hematoma (part 1, 10 mg (N = 6)): 0 n (%)
TEAE Hyperhidrosis (part 1, 10 mg (N = 6)): 1 (17) n (%)
TEAE Hypoesthesia (part 1, 10 mg (N = 6)): 0 n (%)
TEAE Hypogeusia (part 1, 10 mg (N = 6)): 0 n (%)
TEAE Nausea (part 1, 10 mg (N = 6)): 1 (17) n (%)
TEAE Orthostatic hypotension (part 1, 10 mg (N = 6)): 2 (33) n (%)
TEAE Paresthesia (part 1, 10 mg (N = 6)): 1 (17) n (%)
TEAE Pruritus (part 1, 10 mg (N = 6)): 1 (17) n (%)
TEAE Pyrexia (part 1, 10 mg (N = 6)): 5 (83) n (%)
TEAE Rhinitis (part 1, 10 mg (N = 6)): 2 (33) n (%)
TEAE Thermal burn (part 1, 10 mg (N = 6)): 0 n (%)
TEAE Thermohypoesthesia (part 1, 10 mg (N = 6)): 3 (50) n (%)
Total no. participants with AEs (part 1, 10 mg (N = 6)): 6 (100) n (%)
TEAE Agusia (part 1, 15 mg (N = 6)): 0 n (%)
TEAE Back pain (part 1, 15 mg (N = 6)): 0 n (%)
TEAE Burning sensation (part 1, 15 mg (N = 6)): 0 n (%)
TEAE Chills (part 1, 15 mg (N = 6)): 0 n (%)
TEAE Dizziness (part 1, 15 mg (N = 6)): 1 (17) n (%)
TEAE Dizziness postural (part 1, 15 mg (N = 6)): 1 (17) n (%)
TEAE Dysgeusia (part 1, 15 mg (N = 6)): 1 (17) n (%)
TEAE Fatigue (part 1, 15 mg (N = 6)): 0 n (%)
TEAE Feeling cold (part 1, 15 mg (N = 6)): 4 (67) n (%)
TEAE Feeling hot (part 1, 15 mg (N = 6)): 5 (83) n (%)
TEAE Headache (part 1, 15 mg (N = 6)): 0 n (%)
TEAE Hematoma (part 1, 15 mg (N = 6)): 0 n (%)
TEAE Hyperhidrosis (part 1, 15 mg (N = 6)): 3 (50) n (%)
TEAE Hypoesthesia (part 1, 15 mg (N = 6)): 0 n (%)
TEAE Hypogeusia (part 1, 15 mg (N = 6)): 2 (33) n (%)
TEAE Nausea (part 1, 15 mg (N = 6)): 0 n (%)
TEAE Paresthesia (part 1, 15 mg (N = 6)): 2 (33) n (%)
TEAE Pruritus (part 1, 15 mg (N = 6)): 1 (17) n (%)
TEAE Pyrexia (part 1, 15 mg (N = 6)): 4 (67) n (%)
TEAE Rhinitis (part 1, 15 mg (N = 6)): 0 n (%)
TEAE Thermal burn (part 1, 15 mg (N = 6)): 0 n (%)
TEAE Thermohypoesthesia (part 1, 15 mg (N = 6)): 5 (83) n (%)
Total no. participants with AEs (part 1, 15 mg (N = 6)): 6 (100) n (%)
TEAE Agusia (part 1, 15 mg R (N = 6)): 0 n (%)
TEAE Back pain (part 1, 15 mg R (N = 6)): 0 n (%)
TEAE Burning sensation (part 1, 15 mg R (N = 6)): 0 n (%)
TEAE Chills (part 1, 15 mg R (N = 6)): 0 n (%)
TEAE Dizziness (part 1, 15 mg R (N = 6)): 0 n (%)
TEAE Dizziness postural (part 1, 15 mg R (N = 6)): 0 n (%)
TEAE Dysgeusia (part 1, 15 mg R (N = 6)): 0 n (%)
TEAE Fatigue (part 1, 15 mg R (N = 6)): 0 n (%)
TEAE Feeling cold (part 1, 15 mg R (N = 6)): 3 (50) n (%)
TEAE Feeling hot (part 1, 15 mg R (N = 6)): 3 (50) n (%)
TEAE Headache (part 1, 15 mg R (N = 6)): 0 n (%)
TEAE Hematoma (part 1, 15 mg R (N = 6)): 0 n (%)
TEAE Hyperhidrosis (part 1, 15 mg R (N = 6)): 0 n (%)
TEAE Hypoesthesia (part 1, 15 mg R (N = 6)): 1 (17) n (%)
TEAE Hypogeusia (part 1, 15 mg R (N = 6)): 0 n (%)
TEAE Nausea (part 1, 15 mg R (N = 6)): 0 n (%)
TEAE Paresthesia (part 1, 15 mg R (N = 6)): 2 (33) n (%)
TEAE Pruritus (part 1, 15 mg R (N = 6)): 0 n (%)
TEAE Pyrexia (part 1, 15 mg R (N = 6)): 2 (33) n (%)
TEAE Rhinitis (part 1, 15 mg R (N = 6)): 0 n (%)
TEAE Thermal burn (part 1, 15 mg R (N = 6)): 0 n (%)
TEAE Thermohypoesthesia (part 1, 15 mg R (N = 6)): 2 (33) n (%)
Total no. participants with AEs (part 1, 15 mg R (N = 6)): 6 (100) n (%)
TEAE Agusia (part 1, 30 mg (N = 5)): 0 n (%)
TEAE Back pain (part 1, 30 mg (N = 5)): 2 (40) n (%)
